Measurements as given in ChEMBL document CHEMBL1122284, “Aromatic retinoic acid analogues. 2. Synthesis and pharmacological activity” (1983).

What was measured:
[1] = system: Cricetinae gen. sp.; test: Relative potency with respect to retinoic acid in hamster tracheal organ culture assay (TOC); assay type: functional, Cricetulus griseus, Trachea
[2] = target: T1, Ornithine decarboxylase (Mus musculus) (UniProt P00860); test: Percent inhibition of the induction of ornithine decarboxylase at 1.7 nmol in mouse dorsal epidermis (ODC assay); assay type: functional
T1 sequence (whole entry): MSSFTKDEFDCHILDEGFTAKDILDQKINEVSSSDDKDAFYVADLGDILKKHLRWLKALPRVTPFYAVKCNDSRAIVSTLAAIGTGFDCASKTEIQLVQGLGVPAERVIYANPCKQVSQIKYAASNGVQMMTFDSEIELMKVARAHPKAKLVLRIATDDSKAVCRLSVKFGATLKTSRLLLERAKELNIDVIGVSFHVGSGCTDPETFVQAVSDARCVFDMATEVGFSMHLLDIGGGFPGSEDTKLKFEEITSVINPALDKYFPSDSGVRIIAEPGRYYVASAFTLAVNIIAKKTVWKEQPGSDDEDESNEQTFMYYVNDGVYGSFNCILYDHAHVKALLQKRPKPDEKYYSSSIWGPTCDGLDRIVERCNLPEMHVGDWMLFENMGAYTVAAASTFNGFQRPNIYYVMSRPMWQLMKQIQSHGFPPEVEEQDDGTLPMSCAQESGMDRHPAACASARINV

[3] = target: T1, Ornithine decarboxylase (Mus musculus); test: Percent inhibition of the induction of ornithine decarboxylase at 17 nmol dose in mouse dorsal epidermis (ODC assay); assay type: functional
[4] = target: T1, Ornithine decarboxylase (Mus musculus); test: Percent inhibition of the induction of ornithine decarboxylase at 170 nmol in mouse dorsal epidermis (ODC assay); assay type: functional
[5] = system: Cricetinae gen. sp.; test: Total cultures(14) versus active (10) at 10e-9 M conc. in hamster tracheal organ culture assay (TOC); assay type: functional, Trachea
In short: (§1)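 Tracheas from Syrian golden hamsters kept on a vitamin A deficient diet from birth to 30–32 days old. Cultured serum-free (CMRL 1066 with insulin, hydrocortisone, glutamine, antibiotics), one explant per dish, 50% O2/45% N2/5% CO2, 36 °C, rocked. 3 days without retinoid, then 7 days with retinoid, medium renewed three times. Histology on day 10. Active means keratin/keratohyaline granules absent. Usually duplicate, 6–7 tracheas per concentration.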

[6] = system: Cricetinae gen. sp.; test: Total cultures(13) versus active (13) at 10e-8 M conc. in hamster tracheal organ culture assay (TOC); assay type: functional, Trachea; in short: as §1
[7] = system: Cricetinae gen. sp.; test: Total cultures(14) versus active (6) at 10e-10 M conc. in hamster tracheal organ culture assay (TOC); assay type: functional, Trachea; in short: as §1
[8] = system: Cricetinae gen. sp.; test: ED50 of retinoid required to effect reversal of keratinization; assay type: functional; in short: as §1
[9] = system: Cricetinae gen. sp.; test: Total cultures(6) versus active (5) at 10e-9 M conc. in hamster tracheal organ culture assay (TOC); assay type: functional, Trachea; in short: as §1
[10] = system: Cricetinae gen. sp.; test: Total cultures(6) versus active (1) at 10e-11 M conc. in hamster tracheal organ culture assay (TOC); assay type: functional, Trachea; in short: as §1
[11] = system: Cricetinae gen. sp.; test: Total cultures(6) versus active (3) at 10e-10 M conc. in hamster tracheal organ culture assay (TOC); assay type: functional, Trachea; in short: as §1
[12] = system: Cricetinae gen. sp.; test: Total cultures(11) versus active(12)at 10e-8 M conc. in hamster tracheal organ culture assay (TOC); assay type: functional, Trachea; in short: as §1
[13] = system: Cricetinae gen. sp.; test: Total cultures(10) versus active (12)at 10e-9 M conc. in hamster tracheal organ culture assay (TOC); assay type: functional, Trachea; in short: as §1
[14] = system: Cricetinae gen. sp.; test: Total cultures(6) versus active(13) at 10e-10 M conc. in hamster tracheal organ culture assay (TOC); assay type: functional, Trachea; in short: as §1
[15] = system: Cricetinae gen. sp.; test: Total cultures(3) versus active(11) at 10e-10 M conc. in hamster tracheal organ culture assay (TOC); assay type: functional, Trachea; in short: as §1
[16] = system: Cricetinae gen. sp.; test: Total cultures(0) versus active(6) at 10e-11 M conc. in hamster tracheal organ culture assay (TOC); assay type: functional, Trachea; in short: as §1
[17] = system: Cricetinae gen. sp.; test: Total cultures(12) versus active(12) at 10e-9 M conc. in hamster tracheal organ culture assay (TOC); assay type: functional, Trachea; in short: as §1
[18] = system: Cricetinae gen. sp.; test: Total cultures(6) versus active(6) at 10e-8 M conc. in hamster tracheal organ culture assay (TOC); assay type: functional, Trachea; in short: as §1
[19] = system: Cricetinae gen. sp.; test: Total cultures (13) versus active (4) at 10e-10 M conc. in hamster tracheal organ culture assay (TOC); assay type: functional, Trachea; in short: as §1
[20] = system: Cricetinae gen. sp.; test: Total cultures(11) versus active (5) at 10e-8 M conc. in hamster tracheal organ culture assay (TOC); assay type: functional, Trachea; in short: as §1
[21] = system: Cricetinae gen. sp.; test: Total cultures(13) versus active (5) at 10e-9 M conc. in hamster tracheal organ culture assay (TOC); assay type: functional, Trachea; in short: as §1
[22] = target: T1, Ornithine decarboxylase (Mus musculus); test: Percent inhibition of the induction of ornithine decarboxylase in mouse dorsal epidermis (ODC assay); assay type: functional
[23] = system: Cricetinae gen. sp.; test: Total cultures(0) versus active(7) at 10e-11 M conc. in hamster tracheal organ culture assay (TOC); assay type: functional, Trachea; in short: as §1
[24] = system: Cricetinae gen. sp.; test: Total cultures(13) versus active(13) at 10e-9 M conc. in hamster tracheal organ culture assay (TOC); assay type: functional, Trachea; in short: as §1
[25] = system: Cricetinae gen. sp.; test: Total cultures(4) versus active(13) at 10e-10 M conc. in hamster tracheal organ culture assay (TOC); assay type: functional, Trachea; in short: as §1

Row | inhibition of control [2] | inhibition of control [3] | SMILES | Relative activity [1] | ED50 [8] | other results
1 | 62% | 69% | CC1=C(/C=C/C(C)=C/c2ccc(C(=O)O)cc2)C(C)(C)CCC1 | 2 | – | inhibition of control [4]: 87%
2 | 9% | 37% | COc1cc(C(=O)O)ccc1/C=C(C)/C=C/C1=C(C)CCCC1(C)C | 3 | 0.01 nM | Active/total cultures [9]: 83%; Active/total cultures [10]: 17%; Active/total cultures [11]: 50%
3 | 37% | 78% | CC1=C(/C=C/C(C)=C/c2ccc(C(=O)O)cc2F)C(C)(C)CCC1 | 5 | 0.006 nM | Active/total cultures [15]: 27%; Active/total cultures [16]: 0%; Active/total cultures [17]: 100%; Active/total cultures [18]: 100%
4 | 33% | 43% | CC1=C(/C=C/C(C)=C\c2ccc(C(=O)O)cc2)C(C)(C)CCC1 | <0.1 | 0.01 nM | inhibition of control [22]: 64%

The remaining lines, values behind:

Row | SMILES | inhibition of control [2] | inhibition of control [3] | Relative activity [1] | ED50 [8] | other results
5 | CCOC(=O)c1ccc(/C=C(C)/C=C/C2=C(C)CCCC2(C)C)s1 | 67% | 77% | 3 | 0.02 nM | Active/total cultures [5]: 71%; Active/total cultures [6]: 100%; Active/total cultures [7]: 43%
6 | CCOC(=O)c1ccc(/C(F)=C(C)/C=C/C2=C(C)CCCC2(C)C)cc1 | 56% | 82% | 2 | 0.02 nM | Active/total cultures [12]: 92%; Active/total cultures [13]: 83%; Active/total cultures [14]: 46%
7 | CC1=C(/C=C/C(C)=C/c2ccc(C(=O)O)o2)C(C)(C)CCC1 | 7% | 5% | <<0.1 | 0.02 nM | Active/total cultures [19]: 31%; Active/total cultures [20]: 45%; Active/total cultures [21]: 38%
8 | CCOC(=O)c1ccc(/C=C(C)/C=C/C2=C(C)CCCC2(C)C)cc1 | – | 80% | 1 | 0.006 nM | Active/total cultures [23]: 0%; Active/total cultures [24]: 100%; Active/total cultures [25]: 31%; Active/total cultures [18]: 100%
